# Screens deposited in PubChem by several laboratories.
# Hits are enriched below; roughly 2.1% of the tested compounds scored in any of these assays.
# MC4R barr agon: activates human MC4R beta-arrestin recruitment; P32245; U2OS MC4R beta-arrestin complementation, luminescence; percent of melanotan II response, DMSO zero; activation, % at 8.9 µM; hit rate 0.98% among 360,000;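 active means activation above a per-plate cutoff, the mean activation of sample wells on that plate plus 3 SD, cut at about 8% in these data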
# NOD2-RIPK2 inh: NOD2-RIPK2 protein interaction inhibition | CHO BLA complementation NOD2-RIPK2, CCF4 ratio | hit rate 0.38% among 360,000 | inhibition, % at 4.98 µM; in the data active means inhibition above about 21%;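 further: 0% = vehicle only and 100% = reference blocker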
# TLR9-MyD88 block: inhibitors of human TLR9-MyD88 binding | Q9NR96+Q99836 | hit rate 0.21% among 340,000 | CHO BLA complementation TLR9-MyD88, CCF4 FRET ratio | inhibition, % at 4.98 µM;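 active means inhibition above the mean over all tested compounds plus 3 SD, cut at about 21% in these data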;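 further: 0% = DMSO only wells and 100% = clavulanate BLA inhibitor control wells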
# MIN6 prolif: inducers of beta-cell replication in MIN6 cells. MIN6 cells proliferation, ATPlite luminescence, 48 h; cells starved in 0.2% serum; 100% = growth in 10% serum. proliferation, % at 10 µM. hit rate 0.29% among 330,000;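 active means compounds whose signal lies at least 3.5 SD above the mean of all wells on their plate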;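 further: 0% = DMSO-treated cells in low-serum medium and 100% = 10% serum control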
# MC4R antag cAMP: human MC4R antagonism in cAMP assay | MC4R-expressing cells, MTII-stimulated cAMP, LANCE TR-FRET | inhibition, % at 6.5 µM | hit rate 0.48% among 360,000;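 active means inhibition above its plate's cutoff, the mean of tested wells on that plate plus 3 SD, cut at about 29% in these data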;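 further: 0% = Melanotan II alone and 100% = Melanotan II plus saturating MCL0020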
#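 System – human MC4R-expressing U2OS cells · Also added – Melanotan II · Dosing – one concentration, 6.5 µM nominal · Timing – 30-min compound, 1-h challenge, 1-h detection, room temperature · Measured by – Eu-cAMP/anti-cAMP TR-FRET, emission 671 nm · Replicates – singlicate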
# TLR4 MyD88 comp: inhibitors of human TLR4-MyD88 binding. HeLa CL3-4 TLR4/MyD88 BLA complementation, FRET ratio. inhibition, % at 8.4 µM. hit rate 0.18% among 200,000. AID 861; in the data active means inhibition above about 25%;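 further: 0% = vehicle and 100% = reference inhibitor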
# Target sequence (O00206 whole entry, looked up): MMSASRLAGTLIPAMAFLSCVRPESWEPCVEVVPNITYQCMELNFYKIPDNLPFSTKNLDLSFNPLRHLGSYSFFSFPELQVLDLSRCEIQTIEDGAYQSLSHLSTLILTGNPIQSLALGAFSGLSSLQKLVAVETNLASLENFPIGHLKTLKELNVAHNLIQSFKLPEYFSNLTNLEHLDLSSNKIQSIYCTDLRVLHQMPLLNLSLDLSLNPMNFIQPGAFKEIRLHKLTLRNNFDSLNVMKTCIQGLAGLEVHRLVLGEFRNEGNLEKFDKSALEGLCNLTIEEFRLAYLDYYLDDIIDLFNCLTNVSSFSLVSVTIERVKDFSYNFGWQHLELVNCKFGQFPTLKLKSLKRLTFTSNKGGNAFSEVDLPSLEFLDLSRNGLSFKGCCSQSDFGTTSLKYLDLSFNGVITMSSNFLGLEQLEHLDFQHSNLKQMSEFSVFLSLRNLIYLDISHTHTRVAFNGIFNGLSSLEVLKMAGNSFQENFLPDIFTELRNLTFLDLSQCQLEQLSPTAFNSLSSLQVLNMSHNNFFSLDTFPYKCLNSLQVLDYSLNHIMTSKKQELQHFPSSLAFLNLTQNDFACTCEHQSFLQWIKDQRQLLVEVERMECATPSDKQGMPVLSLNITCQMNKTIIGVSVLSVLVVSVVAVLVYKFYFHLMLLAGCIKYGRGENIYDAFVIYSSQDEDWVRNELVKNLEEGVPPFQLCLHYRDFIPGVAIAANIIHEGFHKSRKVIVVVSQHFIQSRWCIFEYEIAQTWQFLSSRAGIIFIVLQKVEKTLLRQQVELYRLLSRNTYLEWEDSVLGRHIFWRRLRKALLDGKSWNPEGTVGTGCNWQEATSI
# Target sequence (Q99836 whole entry, looked up): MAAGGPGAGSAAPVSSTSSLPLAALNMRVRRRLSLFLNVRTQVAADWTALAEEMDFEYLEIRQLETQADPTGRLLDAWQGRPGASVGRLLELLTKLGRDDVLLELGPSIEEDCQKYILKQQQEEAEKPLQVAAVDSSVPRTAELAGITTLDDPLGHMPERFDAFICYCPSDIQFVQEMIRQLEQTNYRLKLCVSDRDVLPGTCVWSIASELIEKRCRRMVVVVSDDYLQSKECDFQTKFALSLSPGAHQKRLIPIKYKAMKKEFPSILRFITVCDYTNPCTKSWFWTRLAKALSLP
# cAMP nonselect: nonselective cAMP signaling inhibitor, MC4R antagonist counter-screen | inhibition, % at 6.5 µM | AID 602193 | parental U2OS, forskolin cAMP, LANCE TR-FRET | hit rate 26% among 1,600 | shares compounds with MC4R antag cAMP;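 active means mean inhibition over triplicates above the low-control well mean plus 3 SD, set per campaign, cut at about 13% in these data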;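 further: signal is single emission at 671 nm which falls as cellular cAMP rises; 0% = forskolin-stimulated wells and 100% = buffer without forskolin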
# MC4R cAMP antag: human MC4R cAMP antagonism confirmation | shares compounds with MC4R antag cAMP | MC4R-expressing cells, MTII-stimulated cAMP, TR-FRET | inhibition, % at 6.5 µM | hit rate 27% among 1,600; in the data active means inhibition above about 29%;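 further: 0% = agonist stimulated wells alone and 100% = agonist stimulated wells plus saturating reference antagonist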
# The depositor's hits bear a star; . = no result given.
SMILES,MC4R barr agon,NOD2-RIPK2 inh,TLR9-MyD88 block,MIN6 prolif,MC4R antag cAMP,TLR4 MyD88 comp,cAMP nonselect,MC4R cAMP antag
COc1ccc(-n2c(CN3CCN(Cc4ccccc4)CC3)nc3ccc([N+](=O)[O-])cc3c2=O)c(OC)c1,0,-9,7,0,16,-4,.,.
CC(=O)Oc1cccc(C(=O)Nc2ccc(NC(=O)c3cccs3)cc2)c1,1,-10,5,0,-4,.,.,.
Cc1cc(=O)c(C(=O)O)nn1-c1ccccc1,-1,-6,0,-2,6,5,.,.
Cc1ccc(Sc2cnc(N)nc2C)cc1,4,-7,-7,0,37*,-14,-2,-7
CC(=O)NC(CC(=O)N1CCCC1)c1ccccc1 (centres undefined),-1,1,-8,-3,5,.,.,.
Cc1ccc(C(=O)NCC(=O)OCC(=O)c2cc(C)n(Cc3ccco3)c2C)cc1,0,-6,-16,0,5,0,.,.
Cc1ccccc1C(=O)Nc1ccccc1N1CCCCC1,8,-1,-8,3,35*,-1,1,-2
Cc1cc(C(=O)O)ccc1-n1c(C)cc(/C=C(/C#N)C(=O)Nc2ccccc2)c1C,-1,1,.,-4,31*,-3,-1,-1
Cc1ccc(-c2nn(-c3ccccc3)cc2NC(=O)CCl)cc1,2,-6,-9,-7,37*,19,10,41*
O=C(COC(=O)[C@@H]1CCCN1S(=O)(=O)c1ccc(Cl)cc1)NC12CC3CC(CC(C3)C1)C2,2,3,0,-3,32*,-9,14*,34*
Cc1nn(-c2ccccc2)c(Cl)c1/C=N/NC(=O)c1[nH]ncc1Br,0,2,3,-4,-1,.,.,.
COC(=O)COc1ccc(NS(=O)(=O)c2cccc([N+](=O)[O-])c2)cc1,-2,-6,0,-4,31*,4,22*,43*
Cc1c(OC(C)C(=O)NCc2ccccn2)ccc2c3c(c(=O)oc12)CCCC3 (centres undefined),-1,-10,-10,-2,7,.,.,.
CCOC(=O)c1c(NC(=S)NC)sc2c1CC(C)(C)SC2,1,-7,-3,-2,19,-1,.,.
CCNC(=O)C1(C)CCCN(C(=O)c2cccc(C)c2C)C1 (centres undefined),1,0,.,.,-4,.,.,.
COC(=O)c1cc(S(=O)(=O)n2nc(C)c(Br)c2C)c(Cl)cc1Cl,-2,9,-15,-7,30*,4,6,20
COc1ccc(/C=C(\C#N)c2n[nH]c(Cn3cncn3)n2)cc1,-2,4,.,-2,6,1,.,.
CCCN(CC(=O)Nc1ccccc1C)CC(=O)Nc1ccc(Br)cc1F,2,-2,-10,-4,29*,.,0,3
O=C(Nc1ccc(Oc2ccccc2)nc1)C1CCCCN1Cc1ccc(O)cc1 (centres undefined),-2,1,-2,3,-2,.,.,.
COc1ccc2cc(C(C)C(=O)NC3CCC(O)CC3)ccc2c1 (centres undefined),-1,-8,-4,6,-1,.,.,.
CCCC(=O)NC(=S)Nc1cccc(NC(=O)c2ccccc2)c1,1,1,-4,-2,0,-8,.,.
CCOC(=O)c1ccc(NC(=O)CSCC(=O)OCC(=O)c2ccccc2)cc1,2,-4,-7,0,36*,-2,8,18
O=S(=O)(Cc1cc(Cl)nc(-c2ccncc2)n1)c1ccccc1,-3,-1,6,-5,42*,4,5,15
O=C1c2ccc([N+](=O)[O-])cc2S(=O)(=O)N1Cc1ccccc1,-3,1,1,-3,33*,.,28*,50*
Cc1ccc(Cl)cc1NC(=O)Nc1cccs1,-2,-7,0,-5,30*,-8,-1,-2
SMILES,MC4R barr agon,NOD2-RIPK2 inh,TLR9-MyD88 block,MIN6 prolif,MC4R antag cAMP,TLR4 MyD88 comp,cAMP nonselect,MC4R cAMP antag
COC(=O)Cn1cnc2c(nnn2-c2cccc(OC)c2)c1=O,-1,-3,5,-2,2,.,.,.
S=c1nc[nH]c2c1[nH]c1ccc(Cl)cc12,2,4,-4,1,35*,.,3,-4
O=C(COC(=O)CNS(=O)(=O)c1c(Cl)cccc1Cl)Nc1ccccc1Sc1ccccc1,0,9,5,-2,32*,-1,18*,37*
C=CCSc1nc2ccccc2c(=O)n1C1CCOC(C)(C)C1 (centres undefined),6,-2,-4,-1,34*,.,-3,6
CCN(CC)S(=O)(=O)c1c(OC)cc(C)c(Cl)c1C,-1,0,-5,1,-12,1,.,.
Cn1c(=N)n(CC(=O)c2ccc(Br)s2)c2ccccc21,2,-9,-6,0,-5,11,.,.
CCOc1ccccc1/C=C(\C#N)C(=O)Nc1cccc(C(=O)O)c1,0,-8,2,0,38*,.,0,0
CN1c2ccccc2SC2C(c3ccccc3)=NOC21 (centres undefined),.,2,.,.,.,.,.,.
N#Cc1cccc(N2[C@@H](Cc3cc4ccccc4n3Cc3ccccc3)COC[C@H]2Cc2ccc3ccccc3c2)c1,-1,-9,0,.,8,.,.,.
CC(CCc1ccccc1)NC(=O)COC(=O)c1ccccc1O (centres undefined),-2,-15,-4,-2,7,-3,.,.
O=C(O)CCC(=O)N1N=C(c2ccc(Br)cc2)CC1c1cccs1 (centres undefined),-2,-5,1,0,30*,6,4,6
CCOC(=O)CCC(=O)Nc1ccc(S(=O)(=O)N2CCc3ccccc32)cc1,0,0,-8,4,32*,.,9,23
O=C(CNC(=O)c1ccc(Br)cc1)NCC(=O)OCC(=O)c1ccccc1,-1,-11,-3,3,42*,3,14*,10
COc1cc(C(=S)N2CCOCC2)ccc1OS(=O)(=O)c1ccccc1[N+](=O)[O-],-1,2,-6,-4,33*,-8,-1,-5
O=c1c(Cc2c(F)cccc2Cl)c(O)ccn1CCCN1CCOCC1,1,4,-1,-2,30*,1,-7,-20
O=C(CNS(=O)(=O)c1ccccc1)NNC(=O)C(Cl)Cl,-2,-6,7,0,29*,7,-5,-13
